# Measles CPE = protection of cells from measles virus | Measles virus-infected cells, CPE protection, absorbance | protection (pct of control), % at 4 µM | 140,000 compounds, 1.5% hits | AID 841; in the data active means protection mostly above about 24%, no sharp cut-off; inactive means mostly below about 26%
# NPY Y1 blocker = antagonists of human neuropeptide Y receptor Y1; P25929; inhibition, % at 3.6 µM; HEK293-CNG Y1 cells, membrane potential fluorescence; NPY at EC95, then isoproterenol; 200,000 compounds, 1% hits;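 active means inhibition above the campaign mean inhibition of all tested compounds plus 3 SD, cut at about 20% in these data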;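 further: 0% = DMSO wells given NPY plus isoproterenol and 100% = isoproterenol alone without NPY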
# Target sequence (P25929 whole entry, looked up): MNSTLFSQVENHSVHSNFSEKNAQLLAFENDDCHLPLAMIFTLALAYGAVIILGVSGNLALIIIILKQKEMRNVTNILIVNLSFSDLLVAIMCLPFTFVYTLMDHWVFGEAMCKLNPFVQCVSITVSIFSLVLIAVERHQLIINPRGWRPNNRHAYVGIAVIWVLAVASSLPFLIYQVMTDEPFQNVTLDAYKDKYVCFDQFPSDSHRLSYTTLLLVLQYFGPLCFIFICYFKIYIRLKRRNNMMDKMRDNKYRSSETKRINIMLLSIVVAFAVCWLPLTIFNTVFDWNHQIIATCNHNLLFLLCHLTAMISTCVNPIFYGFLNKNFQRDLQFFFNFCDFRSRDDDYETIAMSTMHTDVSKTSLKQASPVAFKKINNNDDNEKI
#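 Material: HEK293 cells with Y1 receptor plus CNG channel; times: compound incubation 1 h at room temperature, readout 45 min post-stimulation; signal: fluorescence, membrane potential probe; read-out basis: fluorescence ratio normalized to % inhibition between controls; benchmarks: full-block control isoproterenol-only wells, zero-block control NPY plus isoproterenol wells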
# NPY Y2 blocker = blocks the human neuropeptide Y Y2 receptor | 140,000 compounds, 0.99% hits | NPY-Y2 expressing cells, antagonist mode | inhibition, % at 2.7 µM | AID 793 | P49146; in the data active means inhibition above about 17%;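 further: 0% = vehicle with agonist challenge and 100% = reference antagonist with challenge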
# NPY-Y1 PAM-ag = human NPY-Y1 potentiation or agonism, primary screen; P25929; NPY-Y1 expressing cells, potentiator/agonist activation; activation, % at 3.6 µM; 220,000 compounds, 0.37% hits; in the data active means activation above about 33%, passing the limit was not always enough;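 further: cells stimulated with NPY at EC10 then isoproterenol at EC100; 0% = low agonist plus stimulus and 100% = saturating agonist plus stimulus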
# Rad51 HR inh = blocks human Rad51 in homologous recombination; Q06609; hRad51 DNA strand exchange, fluorescence dequenching; inhibition, % at 10 µM; 200,000 compounds, 0.085% hits; AID 1385;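 active means inhibition above 40% at the single screening dose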;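 further: 0% = DMSO control wells and 100% = blanks with heterologous ssDNA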
#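 Test system – preformed human Rad51 ssDNA filaments · Reagent – Donor/quencher-labelled 47-bp dsDNA substrate · Incubation – 37 °C 15-min filament assembly, 30-min compound preincubation, 15-min exchange · Signal – FRET fluorescence dequenching, excitation 485 nm, emission 520 nm · Read-out – percent inhibition from fluorescence, normalised to plate control and blank means · Benchmarks – plate control and blank wells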
# NPY2 pot ag = human NPY-Y2 potentiation or agonism, primary screen | P49146 | cells expressing NPY-Y2, potentiator/agonist read-out | activation, % at 3.6 µM | 220,000 compounds, 0.45% hits | AID 1359; in the data active means activation above about 27%;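 further: cells stimulated with NPY near EC25 plus isoproterenol at EC100; 0% = vehicle plus submaximal agonist and 100% = vehicle plus saturating agonist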
# NPY1 antag ctr = human NPY-Y1 antagonism in NPY-Y2 counter-screen. 710 compounds, 19% hits. shares compounds with NPY Y2 blocker. inhibition, % at 3.6 µM. AID 1256. cell-based NPY-Y1 antagonism counterscreen; in the data active means inhibition above about 20%;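 further: cells challenged with NPY then isoproterenol with cAMP sensed through a CNG channel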
# NPY2 antag conf = confirmation of human neuropeptide Y receptor Y2 antagonists. inhibition, % at 2.8 µM. shares compounds with NPY Y2 blocker. 710 compounds, 32% hits. HEK293 NPY-Y2 CNG channel, membrane potential fluorescence;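 active means mean inhibition of triplicate wells above the hit cutoff set in the primary screen, cut at about 17% in these data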;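 further: 0% = DMSO with NPY challenge and 100% = BIIE0246 high control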
# Active calls of the source: *; nt = no result shown. Only some compounds are listed: those with a hit (about 2.8% of all), similar ones and a draw of the others.
SMILES,Measles CPE,NPY Y1 blocker,NPY Y2 blocker,NPY-Y1 PAM-ag,Rad51 HR inh,NPY2 pot ag,NPY1 antag ctr,NPY2 antag conf
CCCNC(=S)N1CC2(C)CN(C(=O)C(=O)OC)CC(C)(C1)C2=O,nt,6,nt,9,12,-1,nt,nt
CCOC(=O)CCN(Cc1cccs1)S(=O)(=O)c1ccc(F)cc1,48*,11,6,3,-10,7,nt,nt
COc1ccc(N2CCN(S(=O)(=O)c3ccc(OC)cc3)CC2)cc1,5,5,0,-11,5,2,nt,nt
O=C(OCCN1C(=O)c2cccc3c(N4CCOCC4)ccc(c23)C1=O)c1cccc(Cl)c1,11,2,20*,6,-483,1,29*,40*
CC1CC(N(C(=O)c2ccccc2Cl)c2ccccc2)c2ccccc2N1 (centres undefined),6,8,18*,3,nt,-13,62*,72*
CCOC(=O)Cn1c(S(=O)(=O)Cc2ccccc2Cl)nc(-c2ccccc2)c1-c1ccccc1,0,12,24*,-21,-1,-22,12,9
O=C(COC(=O)c1cc(NS(=O)(=O)c2cccs2)ccc1O)Nc1ccccc1,nt,nt,nt,12,4,3,nt,nt
O=c1n(Cc2ccc(Cl)cc2)c2sc3c(c2c2ncnn12)CCCC3,12,0,41*,-31,27,-15,22*,32*
O=C(NC(=S)NCCOCc1ccc(Cl)cc1)c1cccnc1,1,1,-1,-11,nt,-6,nt,nt
CCCCN(C(=O)Cc1cccs1)c1nnc(-c2cccnc2)s1,2,-3,1,38,-2,20,nt,nt
Clc1ccc(-c2cc(CSc3cccc(Cl)c3)on2)cc1,20,20,17*,-67,-1,-32,10,16
c1ccc2c(SCc3cn4ccccc4n3)nncc2c1,nt,1,nt,7,nt,-25,nt,nt
Cc1cccc(OCCCOc2cccc3cccnc23)c1C,3,10,21*,-11,3,-21,7,10
COc1ccc(Cc2nc(C(=O)Nc3ccccc3)cs2)cc1,66*,14,18*,-18,nt,-12,7,9
FC(F)(F)c1cc(-c2ccco2)nc(NCc2ccco2)n1,5,4,-1,-12,-7,7,nt,nt
CNC(=S)N/N=C/c1cn(CCOc2cccc(OC)c2)c2ccccc12,7,5,1,-5,11,15,nt,nt
COc1cc(OC)c(NC(=O)c2ccc3c(SCC(=O)O)c4c(nc3c2)CCCC4)cc1Cl,nt,0,nt,5,18,-2,nt,nt
O=C(CSc1nnc2c(Cl)cc(Cl)cn12)N1CCN(c2ccc(F)cc2)CC1,4,2,4,11,0,-9,nt,nt
C/C=C/Cn1c(SCc2ccc(C)cc2)nc2c1c(=O)[nH]c(=O)n2C,5,8,26*,-8,13,-16,22*,42*
Cc1nn(-c2ccccc2)c2nc(C(F)(F)F)[nH]c(=O)c12,41*,-1,3,-3,0,-26,nt,nt
CCC(C)Oc1nc2c(c(=O)n(C)c(=O)n2C)n1C (centres undefined),nt,nt,nt,-2,3,7,nt,nt
Cc1ccccc1NC(=O)Cc1nc(CCl)cs1,42*,2,2,2,nt,-27,nt,nt
O=C(CSc1ccc2c(c1)OCCO2)Nc1ccc(Br)cc1,8,8,7,-18,4,-2,nt,nt
COc1ccc(C2Nc3ccccc3C(=O)N2c2ccc(C)cc2)cc1Cn1cc([N+](=O)[O-])cn1 (centres undefined),3,8,19*,-27,1,-40,27*,63*
CCOC(=O)c1c(N)sc2c(OCC)c(Br)ccc12,20,7,8,-23,12,-9,nt,nt
COc1ccc(C(=O)Nc2cccc(OC(=O)c3ccc(C)c(C)c3)c2)cc1,7,11,17*,-24,nt,-15,23*,23*
